High-throughput results as filed in PubChem.
Most compounds without a hit are left out; they make up all but 1.6% or so of the library.
Cardio protect = cardioprotection against H2O2-induced cell death, primary screen, uHTS, H9c2 cells, ATPLite luminescence | 360,000 tested, 0.63% active | AID 588492, 2011 | protection from H2O2 cell death, % at 20 µM | H9c2 cardiomyocytes, H2O2 injury protection, 2 h;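 active means compounds giving at least 50% protection of heart cells from peroxide-induced death in the single-dose screen, raw or plate-pattern-corrected value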;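 further: 0% = DMSO wells with peroxide and 100% = DMSO wells without peroxide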
ASAP1 inh = inhibitors of human ASAP1 ArfGAP activity, primary screen, biochemical, fluorescence polarization | Arf-GAP with SH3 domain, ANK repeat and PH domain-containing protein 1 (Homo sapiens), … | ASAP1-stimulated ARF1 GTP hydrolysis, GDP FP detection | inhibition, % at 16.5 µM | 360,000 tested, 0.19% active; in the data active means inhibition above about 25%;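 further: 0% = vehicle with enzyme and substrate and 100% = no enzyme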
Target sequence (Q9ULH1 325-724 limits assumed): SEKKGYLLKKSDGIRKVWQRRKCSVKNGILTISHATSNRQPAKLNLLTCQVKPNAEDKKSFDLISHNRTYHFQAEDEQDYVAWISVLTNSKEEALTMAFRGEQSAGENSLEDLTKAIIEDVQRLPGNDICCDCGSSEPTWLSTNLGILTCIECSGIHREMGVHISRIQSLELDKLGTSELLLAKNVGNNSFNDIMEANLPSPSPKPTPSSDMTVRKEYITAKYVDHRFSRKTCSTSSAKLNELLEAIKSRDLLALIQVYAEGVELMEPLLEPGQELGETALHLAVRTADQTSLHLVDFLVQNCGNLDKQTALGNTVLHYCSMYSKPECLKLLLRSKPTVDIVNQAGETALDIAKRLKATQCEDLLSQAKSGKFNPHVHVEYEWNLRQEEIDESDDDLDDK
Neddylation inh = inhibitors of cullin neddylation, primary screen, biochemical, TR-FRET, uHTS, NAE and Ubc12. inhibition, % at 25 µM. 360,000 tested, 0.58% active. AID 651699, 2012; in the data active means inhibition above about 36%
ARFGAP1 inhibitor = inhibitors of rat ARFGAP1 GAP activity, primary screen, biochemical, fluorescence polarization, GDP tracer; ADP-ribosylation factor GTPase-activating protein 1 (Rattus norvegicus), Q62848; Arfgap1-stimulated ARF1 GTP hydrolysis, GDP FP detection; inhibition, % at 16.5 µM; 360,000 tested, 0.26% active; AID 651572, 2012;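 active means inhibition above a per-plate limit, mean inhibition of low control wells plus 3 SD, cut at about 25% in these data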;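 further: 0% = DMSO wells with enzyme and 100% = wells lacking Arfgap1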
Target sequence (Q62848 1-136 limits assumed): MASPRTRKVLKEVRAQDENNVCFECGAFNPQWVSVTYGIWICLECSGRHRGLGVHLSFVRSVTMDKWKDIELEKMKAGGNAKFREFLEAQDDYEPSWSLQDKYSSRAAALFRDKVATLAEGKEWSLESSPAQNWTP
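System: truncated rat Arfgap1 GAP domain / Benchmarks: high control wells lacking Arfgap1, low control full reaction with DMSO / Times: compound-enzyme preincubation 20 min, reaction 120 min, detection 60 min, 25 °C / Repeats: one replicate per compound / Also added: human ARF1(Δ1-17)-GTP substrate / Measured by: Tracer-displacement fluorescence polarization with EDTA stop, 620/688 nm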
* hit, by the source's call; / = not tested or not shown.

SMILES	Cardio protect	ASAP1 inh	Neddylation inh	ARFGAP1 inhibitor
Cc1cccc(C)c1NC(=O)C1(C)CSCC(=O)N1Cc1cccc(C(F)(F)F)c1 (stereo not drawn)	/	8.3	-0.5	-2.8
CSc1nsc(SC)c1C(=O)N1CCN(S(=O)(=O)c2ccc(C)cc2)C1C(C)C (stereo not drawn)	83.0*	1.8	1.1	-7.9
CN(NC(=O)C(=O)NCc1ccco1)C(=O)NC1CCCCC1	/	3.9	/	3.8
O=C(Nc1ccc(S(=O)(=O)N2CCOCC2)cc1)c1cc(-c2ccccc2O)n[nH]1	-3.0	-8.9	8.6	-1.8
Cc1cccc(Cl)c1NC(=O)N(C)c1ccccc1	/	7.5	/	0.8
Cc1cc(Br)cn2c(Cc3ccccc3C(F)(F)F)c(-c3ccc(F)cc3)nc12	/	5.4	/	1.1
CCC(CC)C(=O)Nc1cc(C)c2c(=O)oc3ccccc3c2n1	71.2*	4.5	-28.1	2.0
COc1ccc(/C=N/NC(=O)c2ccc(COc3cccc4cccnc34)cc2)cc1OC	54.4*	10.5	35.0	6.7
CN1CCCCC(NC(=O)c2cccc([N+](=O)[O-])c2)C1=O (stereo not drawn)	/	4.3	/	16.1
CNC(=S)N/N=C/c1ccc(-c2ccc(C(=O)O)cc2)o1	-0.7	-5.5	47.8*	-6.9
Cc1cc(SCC(=O)c2ccc(O)c(O)c2)nc2ccccc12	51.0*	3.0	-7.4	9.6
COCc1cc(C)nc2sc(C(=O)Nc3ccccc3C)c(N)c12	0.3	-9.3	42.8*	4.0
Cc1c(OCc2ccc([N+](=O)[O-])cc2)ccc2c3c(c(=O)oc12)CCC3	-1.5	1.8	1.2	-4.2
Cc1nn(-c2ccccc2)c(Cl)c1/C=C(/CC(=O)O)c1nc2ccccc2s1	2.9	0.0	-5.6	-18.9
Cc1cc2ccccc2c(=O)[nH]1	57.1*	-4.0	9.4	3.6
COc1cc(-c2cc(NC=O)c3ncc(-c4ccc(C(C)=O)cc4)n3c2)cc(OC)c1OC	81.4*	12.6	37.1	12.4
CN(C)c1ccc(C(C(=O)NCc2ccccc2)N(Cc2cccnc2)C(=O)c2snc(C(N)=O)c2N)cc1 (stereo not drawn)	61.3*	3.8	-22.7	-1.8
CC(=NO)C1CCC2C3CCC4CC(=NO)CCC4(C)C3C(C)(O)CC12C (stereo not drawn)	59.9*	-3.4	-2.8	-0.4
CC(C)(C)OC(=O)C[C@H]1C/C=C\C[C@H](CC(=O)N[C@H](CO)Cc2ccccc2)C(=O)N[C@H](Cc2ccccc2)COC1=O	57.9*	-3.9	2.5	-5.9
Cc1ccc(S(=O)(=O)N(C)c2cccc3c2S(=O)(=O)N([C@H](C)c2ccccc2)C[C@@H](COCc2ccccc2)O3)cc1	/	4.8	/	-1.7
CCNC(=S)N/N=C/c1cn(Cc2ccc(F)cc2)c2ccccc12	-7.5	1.3	0.6	-1.7
COc1ccc2oc(C(=O)OCC(=O)N(C)CC(=O)Nc3ccc(C)cc3)c(C)c2c1	-2.4	-17.1	41.1*	-1.3
Nc1ccn([C@@H]2O[C@H](C(=O)N[C@H](Cc3ccccc3)C(=O)N3CCC(F)(F)CC3)[C@@H](O)[C@H]2O)c(=O)n1	/	2.6	/	-5.5
O=C(CCCSc1nc2sc3c(c2c(=O)[nH]1)CCC3)NCCO	87.6*	4.6	8.3	12.2
c1ccc(-c2nc3ccccn3c2-c2ccccc2)cc1	-5.2	-0.9	40.5*	-20.0
SMILES	Cardio protect	ASAP1 inh	Neddylation inh	ARFGAP1 inhibitor
CCN1C(=O)[C@H]2[C@H]3CN=C(SCc4ccc(C#N)cc4)N3[C@@](Cc3ccccc3)(C(=O)OC)[C@H]2C1=O	54.8*	-1.3	-7.6	-3.5
O=C1c2cccc3c([N+](=O)[O-])ccc(c23)C(=O)N1c1ccccn1	-39.5	2.7	30.2	3.9
CC(=O)Nc1cc(-c2ccc(C(=O)N3CCOCC3)cc2)cn2c(-c3cccc(C(C)=O)c3)cnc12	39.7	5.2	-4.1	17.5
CCCCc1c(-c2ccccc2OC)ncn1Cc1ccc(C(C)(C)C)cc1	/	-18.9	/	-0.5
Cc1nnc(C)n1/N=C/c1cc(Br)cc(Br)c1O	77.5*	-1.5	35.3	-17.5
O=C(CCCSc1nc2sc3c(c2c(=O)[nH]1)CCC3)NCCCO	57.9*	4.2	-0.1	-3.0
Cc1cc(NC(=O)c2ccc(NC(=O)C3CC3)cc2)no1	-2.1	7.7	-25.4	-1.6
COc1ccc(NS(=O)(=O)c2cc(NC(=O)c3cc(=O)c4ccccc4o3)ccc2OC)cc1	42.1	9.1	/	6.7
CC1(C(=O)Nc2ccc3c(c2)OCO3)CCN1C(=O)CC1CC1 (stereo not drawn)	6.9	-5.6	-0.9	20.2
COc1ccc(OC)c(NC(=O)COC(=O)c2c3c(nc4ccccc24)CCCC3)c1	56.4*	-1.1	-10.3	11.9
CC(=O)NCC1CCCN(Cc2cn(-c3ccccc3F)nc2-c2cc(C)sc2C)C1 (stereo not drawn)	-2.9	5.2	0.5	4.0
CCCCCC(=O)NC1CCCCN(C)C1=O (stereo not drawn)	/	-3.0	/	10.6
O=C(/C=C/NNC(=O)c1ccccc1)c1ccc(Br)cc1	59.3*	-10.2	-56.2	-1.9
CCOC(=O)N1CCN(S(=O)(=O)c2ccc(C(=O)NNc3nc4cc(C)cc(C)c4s3)cc2)CC1	55.9*	/	16.0	/
O=C(/C=C/c1ccc(F)cc1)NC(=S)NNC(=O)c1cnccn1	52.4*	-9.0	65.1*	-14.7
O=C(NCC(=O)N(Cc1cccs1)C(C(=O)NC1CCCC1)c1ccncc1)c1ccco1 (stereo not drawn)	0.4	1.8	-5.8	-9.6
COc1cccc(/C=N/n2nnc3c(cnn3-c3ccccc3)c2=O)c1	-21.2	1.3	-20.9	5.2
CCN(C[C@H]1N[C@@](CC)(C(=O)OC)[C@H]2C(=O)N(Cc3ccccc3)C(=O)[C@@H]12)S(=O)(=O)c1ccc(F)cc1	58.9*	-2.2	2.5	2.4
COc1ccccc1CCn1cnc(-c2cccc(Br)c2)c1C(C)C	/	-7.6	/	-3.3
COc1cc(NC(=O)C2(C)CCN2C(=O)C(C)C)cc(OC)c1OC (stereo not drawn)	2.4	-9.6	6.0	9.0
Nc1ccn([C@@H]2O[C@H](C(=O)N[C@H](Cc3ccccc3)C(=O)N3CCN(CC(=O)N4CCCC4)CC3)[C@@H](O)[C@H]2O)c(=O)n1	/	3.8	/	-7.2
CN(C)Cc1ccc(-c2nc3cccc4c3n2CCNC4=O)cc1	53.1*	3.6	12.9	6.8
O=C1c2cccc3c([N+](=O)[O-])ccc(c23)C(=O)N1c1ccc(Cl)cn1	-17.5	6.4	50.3*	1.5
COc1cccc(/C=N/Nc2nn3cnnc3c3ccccc23)c1O	50.1*	-3.9	-25.5	7.7
